Assay results collected from several papers.
Compare with care: the assays were run in different laboratories.
Target: Cyclin-dependent kinase 13 (CDK13, Homo sapiens, UniProt Q14004)

COc1ccnn2ncc(-c3ccnc(N(C)C)n3)c12
remaining binding (binding; 1 µM): 69%

Cc1c(C(=O)O)cc(-c2ccc(C3CCNCC3)cc2)c2ccc(-c3ccc(C(F)(F)F)cc3)cc12
remaining binding (binding; competition with immobilised ligand; 1 µM): 100%

O=C(NCC1CCOCC1)c1n[nH]cc1NC(=O)c1c(F)cccc1F
remaining binding (binding; competition with immobilised ligand; 1 µM): 66%

CC1CCCN1c1nccc(-c2cnn3ncccc23)n1 (stereo not shown)
remaining binding (binding; 1 µM): 100%

O=C(O)[C@H]1[C@H](Cn2nnc3ccccc3c2=O)CC[C@@H]1C(=O)c1ccc(OCCC2CCOCC2)cc1
remaining binding (cell-free assay; competition with immobilised ligand; 1 µM): 93%

c1cnn2ncc(-c3ccnc(N4CCC45COC5)n3)c2c1
remaining binding (binding; 1 µM): 87%

CC(=O)c1c(NS(C)(=O)=O)c2cc(-c3ccc(Cl)cc3)c(-c3ccc(Cl)cc3Cl)nc2n(C)c1=O
remaining binding (cell-free assay; competition with immobilised ligand; 1 µM): 96%

O=C(c1ccc(Nc2ncc(Cl)c(-c3ccc(Cl)s3)n2)cc1)N1CCC(N2CCCC2)CC1
remaining binding (binding; competition with immobilised ligand; 1 µM): 18%

COCCOc1nc(-c2ccc(Cl)nc2)nc2c1CN(C(=O)c1ncn3ccccc13)CC2
remaining binding (cell-free assay; competition with immobilised ligand; 0.1 µM): 100%

c1cncc(-c2cccc(Nc3nccc(NC4CCCCC4)n3)c2)c1
remaining binding (binding; competition with immobilised ligand; 10 µM): 100%

O=C(Nc1cccnn1)N1CC(C/C=C/c2cncc(Oc3ccc(C(F)(F)F)cn3)n2)C1
remaining binding (cell-free assay; competition with immobilised ligand; 1 µM): 98%

O=C(NCCCN1CCOCC1)c1ccc(Nc2ncc(Cl)c(-c3ccc(Cl)s3)n2)cc1
remaining binding (binding; competition with immobilised ligand; 1 µM): 34%

CN(c1nccc(-c2cnn3ncccc23)n1)C1CC1
remaining binding (binding; 1 µM): 100%

CNC(=O)[C@@H]1CC[C@@H](n2c(-c3ccc4cnccc4c3)nc3ccc(C(=O)NCc4cccc(C(N)=O)c4)cc32)C1
remaining binding (binding; competition with immobilised ligand; 1 µM): 100%

N#CC1(c2ccccn2)CCN(Cc2cc(C(=O)N3CCCC3)c(=O)n3ccccc23)CC1
remaining binding (cell-free assay; competition with immobilised ligand; 1 µM): 100%

C[C@@H]1CCN(c2nccc(-c3cnn4ncccc34)n2)C1
remaining binding (binding; 1 µM): 72%

O=C(c1ccc(Nc2nccc(-c3cc4ccccc4s3)n2)cc1)N1CCC(N2CCCC2)CC1
remaining binding (binding; competition with immobilised ligand; 1 µM): 92%

N[C@@H]1CCN(c2nccc(-c3cnn4ncccc34)n2)C1
remaining binding (binding; 1 µM): 54%

COc1cnc(Nc2cccc(S(N)(=O)=O)c2)nc1N1CCN(c2ccccc2)CC1
remaining binding (binding; competition with immobilised ligand; 1 µM): 21%
